Measured values taken from ChEMBL document CHEMBL1136659, “Benzamide derivatives as blockers of Kv1.3 ion channel” (Bioorg Med Chem Lett, 2003).

Experiments:
[1] = biological target: T1, Potassium voltage-gated channel subfamily A member 3 (Homo sapiens, UniProt P22001); assay: Inhibition of Kv1.3 ion channel. Measured in the Rb_Kv assay: [86Rb+] efflux from CHO cells stably transfected with Kv1.3 channel.; assay type: functional, cell-based
[2] = Inhibition of DiTc binding to Kv1.x channel in human brain membranes; assay type: cell membranes, Membrane
Outline: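 Displacement of diTC (C20-C29 ditritio-correolide) binding to human brain membranes carrying Kv1.x channels, primarily heteromultimeric Kv1.1/Kv1.2.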

[3] = biological target: T1, Potassium voltage-gated channel subfamily A member 3; assay: Inhibition of DiTc binding to Kv1.3 channel in human brain membranes; assay type: cell membranes, Membrane
[4] = biological target: T1, Potassium voltage-gated channel subfamily A member 3; assay: Inhibition of [86Rb+] efflux from CHO cells stably transfected with Kv1.3 channel; assay type: functional, cell-based

T1 sequence (P22001 whole entry): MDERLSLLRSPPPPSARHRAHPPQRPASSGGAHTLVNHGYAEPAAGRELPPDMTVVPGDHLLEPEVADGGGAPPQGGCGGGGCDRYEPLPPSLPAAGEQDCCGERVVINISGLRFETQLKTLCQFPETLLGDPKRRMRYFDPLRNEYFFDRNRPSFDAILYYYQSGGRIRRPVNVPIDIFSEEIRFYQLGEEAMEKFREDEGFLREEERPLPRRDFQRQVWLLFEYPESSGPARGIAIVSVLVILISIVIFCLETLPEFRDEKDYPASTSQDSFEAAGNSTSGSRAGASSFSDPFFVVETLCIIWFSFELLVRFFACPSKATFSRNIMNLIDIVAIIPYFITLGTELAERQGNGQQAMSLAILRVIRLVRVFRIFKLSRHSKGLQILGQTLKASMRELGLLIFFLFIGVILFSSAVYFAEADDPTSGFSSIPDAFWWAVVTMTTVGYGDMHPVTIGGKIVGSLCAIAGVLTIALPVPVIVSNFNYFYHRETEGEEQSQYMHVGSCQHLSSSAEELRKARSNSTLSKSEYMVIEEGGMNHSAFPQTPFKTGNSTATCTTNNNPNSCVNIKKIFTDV

Row | SMILES | IC50 [1] [nM] | also measured
1 | COc1ccccc1C(=O)NC[C@]1(c2ccccc2)CC[C@H](OC(=O)NCCCc2ccccc2)CC1 | 535 | –
2 | COc1ccccc1C(=O)NC[C@]1(c2ccccc2)CC[C@H](NC(=O)CCc2ccccc2)CC1 | 120 | –
3 | C=CCNC(=O)O[C@H]1CC[C@@](CNC(=O)c2cccc3c2OCC3)(c2ccccc2)CC1 | 3730 | –
4 | C=CCNC(=O)O[C@H]1CC[C@@](CNC(=O)c2cc(F)ccc2O)(c2ccccc2)CC1 | 140 | –
5 | C=CCNC(=O)O[C@H]1CC[C@@](CNC(=O)c2cccc(Cl)c2O)(c2ccccc2)CC1 | 7200 | –
6 | C=CCNC(=O)N[C@H]1CC[C@](CNC(=O)c2ccccc2OC)(c2ccccc2)CC1 | – | IC50 [2]: 125 nM; IC50 [3]: 80 nM; IC50 [4]: 140 nM
7 | CCOc1ccccc1C(=O)NCC1(c2ccccc2)CCC(=O)CC1 | 580 | –
8 | CCCCNC(=O)O[C@H]1CC[C@@](CNC(=O)c2ccccc2OC)(c2ccccc2)CC1 | 90 | –
9 | C=CCNC(=O)O[C@H]1CC[C@@](CNC(=O)c2cc(Cl)ccc2OC)(c2ccccc2)CC1 | 230 | –
10 | CCCCNC(=O)O[C@H]1CC[C@](CNC(=O)c2ccccc2OC)(c2ccccc2)CC1 | 140 | –
11 | C=CCNC(=O)N[C@H]1CC[C@@](CNC(=O)c2ccccc2OC)(c2ccccc2)CC1 | – | IC50 [2]: 120 nM; IC50 [3]: 29 nM; IC50 [4]: 150 nM
12 | COc1ccc(C(=O)NCC2(c3ccccc3)CCC(=O)CC2)cc1 | 10000 | –
13 | CCCNC(=O)O[C@H]1CC[C@@](CNC(=O)c2ccccc2OC)(c2ccccc2)CC1 | – | IC50 [2]: 30 nM; IC50 [3]: 5 nM; IC50 [4]: 50 nM
14 | COc1ccccc1C(=O)N(C)CC1(c2ccccc2)CCC(=O)CC1 | > 30000 | –
15 | C=CCNC(=O)O[C@H]1CC[C@@](CNC(=O)c2cccc(Cl)c2OC)(c2ccccc2)CC1 | 8380 | –
16 | CNC(=O)O[C@H]1CC[C@@](CNC(=O)c2ccccc2OC)(c2ccccc2)CC1 | – | IC50 [2]: 33 nM; IC50 [3]: 5 nM; IC50 [4]: 58 nM
17 | COc1ccccc1C(=O)NC[C@]1(c2ccccc2)CC[C@H](OC(=O)NCc2ccccc2)CC1 | 245 | –
18 | COc1ccccc1S(=O)(=O)NCC1(c2ccccc2)CCC(=O)CC1 | > 30000 | –
19 | C=CCNC(=O)O[C@H]1CC[C@](CNC(=O)c2ccccc2OC)(c2ccccc2)CC1 | – | IC50 [2]: 170 nM; IC50 [3]: 140 nM; IC50 [4]: 130 nM
20 | COc1ccccc1C(=O)NCC1(c2ccccc2)CCC(=O)CC1 | 200 | –

Row | SMILES | IC50 [1] [nM] | also measured
21 | COc1ccccc1C(=O)NC[C@]1(c2ccccc2)CC[C@@H](NC(=O)CCc2ccccc2)CC1 | 570 | –
22 | C=CCOC(=O)N[C@H]1CC[C@](CNC(=O)c2ccccc2OC)(c2ccccc2)CC1 | – | IC50 [2]: 68 nM; IC50 [3]: 72 nM; IC50 [4]: 90 nM
23 | C=CCNC(=O)O[C@H]1CC[C@@](CNC(=O)c2ccccc2OC)(c2ccccc2)CC1 | – | IC50 [2]: 112 nM; IC50 [3]: 18 nM; IC50 [4]: 70 nM
24 | COc1cccc(C(=O)NCC2(c3ccccc3)CCC(=O)CC2)c1 | > 30000 | –
25 | CNc1ccccc1C(=O)NCC1(c2ccccc2)CCC(=O)CC1 | 600 | –
26 | COc1ccccc1C(=O)NC[C@]1(c2ccccc2)CC[C@@H](OC(=O)NCc2ccccc2)CC1 | 1700 | –
27 | COc1ccccc1C(=O)NC[C@]1(c2ccccc2)CC[C@H](OC(=O)NCCc2ccccc2)CC1 | 420 | –
28 | COCCCNC(=O)O[C@H]1CC[C@@](CNC(=O)c2ccccc2OC)(c2ccccc2)CC1 | 145 | –
29 | CNC(=O)O[C@H]1CC[C@](CNC(=O)c2ccccc2OC)(c2ccccc2)CC1 | – | IC50 [2]: 104 nM; IC50 [3]: 99 nM; IC50 [4]: 150 nM
30 | O=C1CCC(CNC(=O)c2cccc(Cl)c2)(c2ccccc2)CC1 | 30000 | –
31 | CCCNC(=O)O[C@H]1CC[C@](CNC(=O)c2ccccc2OC)(c2ccccc2)CC1 | – | IC50 [2]: 76 nM; IC50 [3]: 79 nM; IC50 [4]: 100 nM
32 | COCCCNC(=O)O[C@H]1CC[C@](CNC(=O)c2ccccc2OC)(c2ccccc2)CC1 | 130 | –
33 | O=C1CCC(CNC(=O)c2ccccc2)(c2ccccc2)CC1 | > 30000 | –
34 | COCCNC(=O)O[C@H]1CC[C@@](CNC(=O)c2ccccc2OC)(c2ccccc2)CC1 | 140 | –
35 | COc1ccccc1C(=O)N(C)CC1(c2ccccc2)CCNCC1 | > 30000 | –
36 | COCCNC(=O)O[C@H]1CC[C@](CNC(=O)c2ccccc2OC)(c2ccccc2)CC1 | 140 | –
37 | COc1ccccc1C(=O)NCC1CCCCC1 | > 30000 | –
38 | COc1ccccc1C(=O)NC[C@]1(c2ccccc2)CC[C@@H](OC(=O)Nc2ccccc2)CC1 | > 30000 | –
39 | C=CCNC(=O)O[C@H]1CC[C@@](CNC(=O)c2cccnc2OC)(c2ccccc2)CC1 | 325 | –
40 | COc1ccccc1C(=O)NC[C@]1(c2ccccc2)CC[C@H](OC(=O)Nc2ccccc2)CC1 | 120 | –

Further lines, with some results ahead:

Row | IC50 [1] [nM] | SMILES | also measured
41 | 2790 | COc1ccccc1C(=O)NC[C@]1(c2ccccc2)CC[C@@H](NC(=O)c2ccccc2Br)CC1 | –
42 | 120 | C=C(C)CNC(=O)O[C@H]1CC[C@](CNC(=O)c2ccccc2OC)(c2ccccc2)CC1 | –
43 | 470 | COc1ccccc1C(=O)NC[C@]1(c2ccccc2)CC[C@@H](NC(=O)C=C(C)C)CC1 | –
44 | 205 | C=CCN(CC=C)C(=O)O[C@H]1CC[C@](CNC(=O)c2ccccc2OC)(c2ccccc2)CC1 | –
45 | 310 | COc1ccccc1C(=O)NC[C@]1(c2ccccc2)CC[C@@H](OC(=O)NCCO)CC1 | –
46 | 440 | C/C=C/C(=O)N[C@H]1CC[C@@](CNC(=O)c2ccccc2OC)(c2ccccc2)CC1 | –
47 | 320 | C=CCN(C)C(=O)O[C@H]1CC[C@@](CNC(=O)c2ccccc2OC)(c2ccccc2)CC1 | –
48 | > 30000 | COc1ccccc1C(=O)NC[C@]1(c2ccccc2)CC[C@@H](NC(=O)c2ccc(Br)cc2)CC1 | –
49 | 100 | C/C=C/C(=O)N[C@H]1CC[C@](CNC(=O)c2ccccc2OC)(c2ccccc2)CC1 | –
50 | 75 | COc1ccccc1C(=O)NC[C@]1(c2ccccc2)CC[C@H](NC(=O)c2ccccc2)CC1 | –
51 | 145 | C=CCN(C)C(=O)O[C@H]1CC[C@](CNC(=O)c2ccccc2OC)(c2ccccc2)CC1 | –
52 | 210 | CCC(=O)N[C@H]1CC[C@@](CNC(=O)c2ccccc2OC)(c2ccccc2)CC1 | –
53 | 200 | CCCC(=O)N[C@H]1CC[C@@](CNC(=O)c2ccccc2OC)(c2ccccc2)CC1 | –
54 | 470 | COc1ccccc1C(=O)NC[C@]1(c2ccccc2)CC[C@@H](NC(C)=O)CC1 | –
55 | 195 | C=CCN(C)C(=O)N[C@H]1CC[C@](CNC(=O)c2ccccc2OC)(c2ccccc2)CC1 | –
56 | 230 | C=CCOC(=O)O[C@H]1CC[C@](CNC(=O)c2ccccc2OC)(c2ccccc2)CC1 | –
57 | 1560 | COc1ccccc1C(=O)NC[C@]1(c2ccccc2)CC[C@@H](NC(=O)c2ccccc2)CC1 | –
58 | 90 | C=C(C)CNC(=O)O[C@H]1CC[C@@](CNC(=O)c2ccccc2OC)(c2ccccc2)CC1 | –
59 | > 30000 | COc1ccccc1C(=O)NC[C@]1(c2ccccc2)CC[C@@H](NC(=O)c2cccc(Br)c2)CC1 | –
60 | 95 | COc1ccccc1C(=O)NC[C@]1(c2ccccc2)CC[C@H](OC(=O)NCCO)CC1 | –
61 | 135 | COC(=O)N[C@H]1CC[C@@](CNC(=O)c2ccccc2OC)(c2ccccc2)CC1 | –
62 | 130 | COc1ccccc1C(=O)NC[C@]1(c2ccccc2)CC[C@H](OC(=O)NC(C)C)CC1 | –
63 | 75 | COc1ccccc1C(=O)NC[C@]1(c2ccccc2)CC[C@@H](OC(=O)NC(C)C)CC1 | –
64 | 1050 | COc1ccccc1C(=O)NC[C@]1(c2ccccc2)CC[C@@H](NC(=O)Cc2ccccc2)CC1 | –
65 | 242 | C=CCOC(=O)N[C@H]1CC[C@@](CNC(=O)c2ccccc2OC)(c2ccccc2)CC1 | –
66 | 130 | COc1ccccc1C(=O)NC[C@]1(c2ccccc2)CC[C@H](NC(=O)Cc2ccccc2)CC1 | –
67 | 840 | C=CCN(CC=C)C(=O)O[C@H]1CC[C@@](CNC(=O)c2ccccc2OC)(c2ccccc2)CC1 | –
68 | 150 | COc1ccccc1C(=O)NC[C@]1(c2ccccc2)CC[C@@H](NC(=O)SC)CC1 | –
